Experimental data taken from ChEMBL document CHEMBL4321819, “Simple Structural Modifications Converting a Bona fide MDM2 PROTAC Degrader into a Molecular Glue Molecule: A Cautionary Tale in the Design of PROTAC Degraders” (J Med Chem, 2019).
The source made the active and inactive calls. The calls are words filed in the database; no cut-off is given here.

Assays:
RS4-11 = assay: Antiproliferative activity against human RS4:11 cells expressing wild type p53 assessed as cell growth inhibition without interaction with cereblon after 4 days by WST-8 assay; format: functional, cell-based; conditions: RS4-11, 96 h
In short: (§1)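 Leukemia cells seeded at 10000–20000 cells/well, breast cancer lines at 5000–10000 cells/well. Serially diluted compound added, then 4 days at 37 °C, 5% CO2. Growth read with WST-8 reagent after at least 1 h, absorbance at 450 nm. RS4;11, MOLM-13 and breast lines were grown in RPMI 1640; MV-4-11 and HL-60 in IMDM; all with 10% FBS. Mean ± SE, at least three independent experiments.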

[1] = target: T1, Eukaryotic peptide chain release factor GTP-binding subunit ERF3A (Homo sapiens, UniProt P15170); assay: Induction of GSPT1 degradation in human RS4:11 cells measured after 24 hrs by Western blot analysis; format: cell-based
HL-60 = assay: Antiproliferative activity against human HL60 cells with lack of p53 assessed as cell growth inhibition after 4 days by WST-8 assay; format: functional, cell-based; conditions: HL-60, 96 h; in short: as §1
MDA-MB-231 [2] = assay: Antiproliferative activity against human MDA-MB-231 cells assessed as cell growth inhibition after 4 days in presence of control siRNA for 2 days followed by compound treatment by WST-8 assay; format: functional, cell-based
In short: (§2)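 MDA-MB-231 or MDA-MB-468 cells transfected for 2 days using Lipofectamine RNAiMAX with MDM2 siRNA, one of two CRBN siRNAs, or non-targeting control siRNA. Compound then added and growth read by WST-8 at 450 nm.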

MDA-MB-231 [3] = assay: Antiproliferative activity against human MDA-MB-231 cells assessed as cell growth inhibition after 4 days in presence of control siRNA for 3 days followed by compound treatment by WST-8 assay; format: functional, cell-based
[4] = target: Protein cereblon/Eukaryotic peptide chain release factor GTP-binding subunit ERF3A (Homo sapiens) (UniProt Q96SW2+P15170); assay: Inhibition of cereblon binding with GSPT1 in human MDA-MB-231 cells assessed as decrease in GSPT1 degradation at 0.1 uM after 2 hrs in presence of 30 uM lenalidomide by Western blot analysis; format: cell-based
In short: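 MDA-MB-231 or MDA-MB-468 cells were treated 2 h with or without 30 μM lenalidomide to block cereblon binding. GSPT1 protein level was then assessed by Western blotting.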

MV4-11 = assay: Antiproliferative activity against human MV4-11 cells expressing wild type p53 assessed as cell growth inhibition after 4 days by WST-8 assay; format: functional, cell-based; conditions: MV4-11, 96 h; in short: as §1
MDA-MB-231 [5] = assay: Antiproliferative activity against human MDA-MB-231 cells transfected with MDM2 siRNA assessed as cell growth inhibition after 4 days by WST-8 assay; format: functional, cell-based; conditions: MDA-MB-231, 96 h; in short: as §2
[6] = target: T1, Eukaryotic peptide chain release factor GTP-binding subunit ERF3A; assay: Induction of GSPT1 degradation in human MDA-MB-468 cells transfected with CRBN siRNA LQ-021086-10-0002 assessed as decrease in GSPT1 protein level at 0.1 uM after 2 to 24 hrs by Western blot analysis; format: cell-based
In short: (§3)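 MDA-MB-231 or MDA-MB-468 cells transfected 2 days with CRBN siRNA (Lipofectamine RNAiMAX; non-targeting siRNA as control), then exposed to 0.1 μM for 2 h or 24 h. Cell culture was RPMI 1640 with 10% FBS at 37 °C, 5% CO2. GSPT1 and cereblon protein were probed by Western blot.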

[7] = target: GSPT1/E3 ubiquitin-protein ligase Mdm2 (Homo sapiens) (UniProt Q00987+P15170); assay: Binding affinity to GSPT1/MDM2 in human MDA-MB-231 cells assessed as GSPT1 degradation at 0.1 to 1 uM after 2 hrs by Western blot analysis; format: cell-based
MDA-MB-468 = assay: Antiproliferative activity against human MDA-MB-468 cells harboring mutant p53 assessed as cell growth inhibition after 4 days by WST-8 assay; format: functional, cell-based; conditions: MDA-MB-468, 96 h; in short: as §1
[8] = target: T2, E3 ubiquitin-protein ligase Mdm2 (Homo sapiens, UniProt Q00987); assay: Induction of MDM2 degradation in human RS4:11 cells assessed as upregulation of p53 at 1 to 30 nM after 1 hr by Western blot analysis; format: cell-based
In short: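 Western blots of MDM2 and p53 protein were run on RS4;11 cells (wild-type p53) in RPMI 1640 with 10% FBS. 2×10^6 cells/well were treated at the indicated concentrations for 1 h or 2 h. Lysis was in ice-cold buffer with protease inhibitor, followed by probing with specific antibodies.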

[9] = target: Cellular tumor antigen p53 (Homo sapiens) (UniProt P04637); assay: Activation of p53 in human RS4:11 cells assessed as increase in CDKN1A mRNA expression at 3 nM after 1 to 2 hrs by qRT-PCR analysis; format: cell-based
In short: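 RS4;11 cells (RPMI 1640, 10% FBS, 37 °C, 5% CO2) treated with 3 nM or 10 nM compound; total RNA extracted and mRNA of p53 targets MDM2, CDKN1A, PUMA and BAX quantified by qRT-PCR. Mean ± standard error from at least three independent experiments.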

[10] = target: T2, E3 ubiquitin-protein ligase Mdm2; assay: Induction of MDM2 degradation in human RS4:11/IRMI-2 cells harboring p53 hotspot mutation Y236H/R249G assessed as downregulation of MDM2 at 1 to 30 nM after 2 hrs by Western blot analysis; format: cell-based
In short: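 RS4;11/IRMI-2 cells are an MDM2 inhibitor-resistant line derived from RS4;11, with p53 mutations confirmed by sequencing. 2×10^6 cells/well were treated 2 h at the indicated concentrations. MDM2 protein was probed by Western blot after lysis in ice-cold buffer with protease inhibitor.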

MDA-MB-231 [11] = assay: Antiproliferative activity against human MDA-MB-231 cells harboring mutant p53 assessed as cell growth inhibition without interaction with cereblon after 4 days by WST-8 assay; format: functional, cell-based; conditions: MDA-MB-231, 96 h
[12] = target: Protein cereblon/Eukaryotic peptide chain release factor GTP-binding subunit ERF3A/DNA damage-binding protein 1/Cullin-4A (Homo sapiens) (UniProt Q96SW2+Q16531+Q13619+P15170); assay: Protac activity at GSPT1/CUL4/DDB1/CRBN in human RS4:11 cells expressing wild type p53 assessed as decrease in GSPT1 protein level at 10 nM by Western blot analysis; format: cell-based; conditions: TDE = time-dependent effect
In short: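 RS4;11 (wild-type p53) or RS4;11/IRMI-2 (MDM2 inhibitor-resistant derivative, mutant p53) cells kept in RPMI 1640 with 10% FBS at 37 °C, 5% CO₂. 2×10^6 cells/well treated at the indicated concentrations and times, then lysed in ice-cold lysis buffer with protease inhibitor. GSPT1 detected by Western blot with a specific antibody.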

[13] = target: T1, Eukaryotic peptide chain release factor GTP-binding subunit ERF3A; assay: Induction of GSPT1 degradation in human RS4:11 cells at 0.1 uM pretreated with proteasome inhibitor PR-171 followed by compound treatment after 2 hrs by Western blot analysis
[14] = target: T1, Eukaryotic peptide chain release factor GTP-binding subunit ERF3A; assay: Induction of GSPT1 degradation in human MDA-MB-231 cells transfected with CRBN siRNA LQ-021086-11-0002 assessed as decrease in GSPT1 protein level at 0.1 uM after 2 to 24 hrs by Western blot analysis; format: cell-based; in short: as §3

T1 sequence (P15170 whole entry): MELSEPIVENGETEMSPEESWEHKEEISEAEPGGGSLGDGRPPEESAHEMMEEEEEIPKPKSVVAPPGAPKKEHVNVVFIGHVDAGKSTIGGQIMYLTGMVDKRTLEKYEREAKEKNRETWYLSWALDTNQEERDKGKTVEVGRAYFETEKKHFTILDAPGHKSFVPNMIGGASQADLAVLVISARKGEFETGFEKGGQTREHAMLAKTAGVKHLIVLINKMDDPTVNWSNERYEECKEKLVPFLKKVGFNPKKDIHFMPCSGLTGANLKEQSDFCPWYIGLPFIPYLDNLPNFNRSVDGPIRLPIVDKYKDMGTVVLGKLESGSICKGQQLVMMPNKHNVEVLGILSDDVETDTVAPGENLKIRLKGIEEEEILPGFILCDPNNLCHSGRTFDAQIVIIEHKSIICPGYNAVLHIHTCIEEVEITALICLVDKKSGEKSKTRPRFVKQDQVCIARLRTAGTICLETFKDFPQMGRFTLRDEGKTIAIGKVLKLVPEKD
T2 sequence (Q00987 whole entry, looked up): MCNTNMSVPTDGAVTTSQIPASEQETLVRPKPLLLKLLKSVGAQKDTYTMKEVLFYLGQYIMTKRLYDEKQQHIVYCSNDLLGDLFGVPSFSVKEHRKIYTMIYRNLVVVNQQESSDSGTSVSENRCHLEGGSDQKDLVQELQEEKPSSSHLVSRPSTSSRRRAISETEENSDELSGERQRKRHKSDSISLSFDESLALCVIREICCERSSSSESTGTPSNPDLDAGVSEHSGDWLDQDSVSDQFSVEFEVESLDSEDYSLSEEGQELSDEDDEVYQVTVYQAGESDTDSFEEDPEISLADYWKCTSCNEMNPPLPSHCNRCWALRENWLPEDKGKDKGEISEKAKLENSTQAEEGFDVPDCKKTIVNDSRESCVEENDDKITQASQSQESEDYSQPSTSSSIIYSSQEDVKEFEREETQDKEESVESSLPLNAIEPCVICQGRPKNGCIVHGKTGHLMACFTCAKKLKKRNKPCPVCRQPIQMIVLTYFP
Sequence of Cellular tumor antigen p53 (Homo sapiens) (P04637 whole entry, looked up): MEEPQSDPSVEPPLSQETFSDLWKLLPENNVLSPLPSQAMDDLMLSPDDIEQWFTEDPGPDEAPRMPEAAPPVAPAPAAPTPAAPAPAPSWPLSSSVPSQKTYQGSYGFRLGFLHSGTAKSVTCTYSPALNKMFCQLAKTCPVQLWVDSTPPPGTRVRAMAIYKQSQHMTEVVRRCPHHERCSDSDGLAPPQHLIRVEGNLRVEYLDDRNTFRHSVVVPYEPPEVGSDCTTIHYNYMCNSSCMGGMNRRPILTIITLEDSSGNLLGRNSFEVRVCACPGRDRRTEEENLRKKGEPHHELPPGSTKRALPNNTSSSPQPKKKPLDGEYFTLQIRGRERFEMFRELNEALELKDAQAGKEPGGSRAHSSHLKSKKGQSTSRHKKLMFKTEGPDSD
Sequence of Protein cereblon/Eukaryotic peptide chain release factor GTP-binding subunit ERF3A/DNA damage-binding protein 1/Cullin-4A (Homo sapiens) (P15170 whole entry, looked up): as the sequence (P15170 whole entry) above
Sequence of Protein cereblon/Eukaryotic peptide chain release factor GTP-binding subunit ERF3A/DNA damage-binding protein 1/Cullin-4A (Homo sapiens) (Q13619 whole entry, looked up): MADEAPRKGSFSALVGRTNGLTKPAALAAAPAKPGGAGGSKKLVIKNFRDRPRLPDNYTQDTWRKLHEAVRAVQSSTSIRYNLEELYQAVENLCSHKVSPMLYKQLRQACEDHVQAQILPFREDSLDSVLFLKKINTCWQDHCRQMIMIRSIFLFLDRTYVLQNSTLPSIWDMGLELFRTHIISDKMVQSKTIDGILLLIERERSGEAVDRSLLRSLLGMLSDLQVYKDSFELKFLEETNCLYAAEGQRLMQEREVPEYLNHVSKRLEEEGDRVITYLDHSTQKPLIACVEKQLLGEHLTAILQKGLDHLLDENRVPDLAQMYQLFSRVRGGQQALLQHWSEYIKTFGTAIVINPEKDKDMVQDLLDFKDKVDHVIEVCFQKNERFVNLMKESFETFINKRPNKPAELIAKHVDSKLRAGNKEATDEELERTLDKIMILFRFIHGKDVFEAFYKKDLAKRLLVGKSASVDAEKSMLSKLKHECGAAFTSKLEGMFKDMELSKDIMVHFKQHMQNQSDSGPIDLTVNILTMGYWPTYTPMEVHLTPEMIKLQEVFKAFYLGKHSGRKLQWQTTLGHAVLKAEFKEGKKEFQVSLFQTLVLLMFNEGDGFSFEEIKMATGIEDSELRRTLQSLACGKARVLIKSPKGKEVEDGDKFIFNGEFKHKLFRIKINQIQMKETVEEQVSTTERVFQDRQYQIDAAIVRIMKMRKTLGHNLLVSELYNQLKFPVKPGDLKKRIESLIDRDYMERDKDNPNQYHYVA
Sequence of Protein cereblon/Eukaryotic peptide chain release factor GTP-binding subunit ERF3A/DNA damage-binding protein 1/Cullin-4A (Homo sapiens) (Q16531 whole entry, looked up): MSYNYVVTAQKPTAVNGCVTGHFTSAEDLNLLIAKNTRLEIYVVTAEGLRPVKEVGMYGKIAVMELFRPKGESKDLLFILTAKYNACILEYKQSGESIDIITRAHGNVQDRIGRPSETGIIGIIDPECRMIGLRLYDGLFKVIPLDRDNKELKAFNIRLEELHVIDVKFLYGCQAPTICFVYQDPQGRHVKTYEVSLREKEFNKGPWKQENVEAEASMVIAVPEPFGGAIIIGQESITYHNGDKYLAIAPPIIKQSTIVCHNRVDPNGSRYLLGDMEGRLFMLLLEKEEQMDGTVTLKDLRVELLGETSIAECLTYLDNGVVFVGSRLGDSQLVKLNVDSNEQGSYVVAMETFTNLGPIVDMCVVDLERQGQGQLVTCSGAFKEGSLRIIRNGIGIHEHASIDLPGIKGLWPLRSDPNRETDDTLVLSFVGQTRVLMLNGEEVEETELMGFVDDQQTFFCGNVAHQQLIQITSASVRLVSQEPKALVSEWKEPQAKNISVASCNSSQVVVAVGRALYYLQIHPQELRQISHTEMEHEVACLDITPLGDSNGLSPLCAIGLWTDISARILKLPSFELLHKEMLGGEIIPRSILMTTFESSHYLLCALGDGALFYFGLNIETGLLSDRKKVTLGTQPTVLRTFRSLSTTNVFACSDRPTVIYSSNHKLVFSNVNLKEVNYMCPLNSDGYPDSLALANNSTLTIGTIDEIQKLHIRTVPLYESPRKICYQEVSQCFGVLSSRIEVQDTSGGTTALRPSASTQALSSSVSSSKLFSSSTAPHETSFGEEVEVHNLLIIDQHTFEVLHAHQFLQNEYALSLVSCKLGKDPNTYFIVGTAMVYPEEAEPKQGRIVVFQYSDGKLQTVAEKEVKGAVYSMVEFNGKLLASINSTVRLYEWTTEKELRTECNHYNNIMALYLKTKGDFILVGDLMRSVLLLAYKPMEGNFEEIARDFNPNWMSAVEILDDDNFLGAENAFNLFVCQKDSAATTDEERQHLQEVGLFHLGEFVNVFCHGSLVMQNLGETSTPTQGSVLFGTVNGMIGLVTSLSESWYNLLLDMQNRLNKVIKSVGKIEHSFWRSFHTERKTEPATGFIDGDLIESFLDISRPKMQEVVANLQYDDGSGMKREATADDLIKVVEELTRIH
Sequence of Protein cereblon/Eukaryotic peptide chain release factor GTP-binding subunit ERF3A/DNA damage-binding protein 1/Cullin-4A (Homo sapiens) (Q96SW2 whole entry, looked up): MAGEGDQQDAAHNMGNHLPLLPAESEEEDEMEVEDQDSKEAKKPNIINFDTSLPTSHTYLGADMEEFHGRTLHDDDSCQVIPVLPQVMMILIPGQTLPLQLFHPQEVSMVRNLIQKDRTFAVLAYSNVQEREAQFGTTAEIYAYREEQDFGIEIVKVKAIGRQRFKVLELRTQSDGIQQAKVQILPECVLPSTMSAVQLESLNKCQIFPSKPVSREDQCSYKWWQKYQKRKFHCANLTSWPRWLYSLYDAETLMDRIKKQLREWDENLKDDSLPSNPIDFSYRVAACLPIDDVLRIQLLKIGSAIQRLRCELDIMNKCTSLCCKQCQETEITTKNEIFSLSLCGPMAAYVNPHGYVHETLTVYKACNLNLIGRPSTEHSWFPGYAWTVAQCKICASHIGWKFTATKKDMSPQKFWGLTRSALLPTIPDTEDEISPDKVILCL
Sequence of GSPT1/E3 ubiquitin-protein ligase Mdm2 (Homo sapiens) (P15170 whole entry, looked up): as the sequence (P15170 whole entry) above
Sequence of GSPT1/E3 ubiquitin-protein ligase Mdm2 (Homo sapiens) (Q00987 whole entry, looked up): as the sequence (Q00987 whole entry, looked up) above
Sequence of Protein cereblon/Eukaryotic peptide chain release factor GTP-binding subunit ERF3A (Homo sapiens) (P15170 whole entry, looked up): as the sequence (P15170 whole entry) above
Sequence of Protein cereblon/Eukaryotic peptide chain release factor GTP-binding subunit ERF3A (Homo sapiens) (Q96SW2 whole entry, looked up): as the sequence (Q96SW2 whole entry, looked up) above

O=C1CCC(N2Cc3c(CCCCCNC(=O)[C@@H]4NC5(CCCCC5)[C@@]5(C(=O)Nc6cc(Cl)ccc65)[C@H]4c4cccc(Cl)c4F)cccc3C2=O)C(=O)N1 (stereo partly drawn)
IC50 (RS4-11): 0.17 nM
DC50 [1]: 1.3 nM
IC50 (HL-60): 8.3 nM
IC50 (MDA-MB-231 [2]): 28.9 nM
IC50 (MDA-MB-231 [3]): 30 nM
inhibition [4]: Active
IC50 (MV4-11): 7.9 nM
IC50 (MDA-MB-231 [5]): 19.3 nM
Activity [6]: inactive
Activity [7]: inactive
IC50 (MDA-MB-468): 26.4 nM
Activity [8]: inactive
Activity [9]: inactive
Activity [10]: Active
IC50 (MDA-MB-231 [11]): 39.4 nM
Activity [12]: Tde
Activity [13]: inactive
Activity [14]: inactive
